From ChEMBL document CHEMBL2176955, “Discovery of the macrocycle 11-(2-pyrrolidin-1-yl-ethoxy)-14,19-dioxa-5,7,26-triaza-tetracyclo[19.3.1.1(2,6).1(8,12)]heptacosa-1(25),2(26),3,5,8,10,12(27),16,21,23-decaene (SB1518), a potent Janus kinase 2/fms-like tyrosine kinase-3 (JAK2/FLT3) inhibitor for the treatment of myelofibrosis and …” (J Med Chem, 2011)

Experiments:
[1] = Antitumor activity against mouse BA/F3 cells harboring JAK2 V617F mutant allografted in athymic BALB/c nude mouse assessed as normalization of liver weight at 150 mg/kg, po bid administered on day 4 post inoculation for 13 consecutive days measured on day 13 relative to vehicle-treated control; format: functional, BaF3
Method in brief: (§1)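 Female BALB/c nude mice given 2 × 10⁶ Ba/F3-JAK2 V617F cells by tail vein in serum-free medium. Oral dosing twice daily at 75 or 150 mg/kg (free base) from day 4 for 13 days, 8 mice per group, 4 naive baseline mice. Spleens and livers weighed at sacrifice; ANOVA with Dunnett's test.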

[2] = Antitumor activity against mouse BA/F3 cells harboring JAK2 V617F mutant allografted in athymic BALB/c nude mouse assessed as normalization of spleen weight at 150 mg/kg, po bid administered on day 4 post inoculation for 13 consecutive days measured on day 13 relative to vehicle-treated control; format: functional, BaF3; method in brief: as §1
[3] = Tmax in Beagle dog at 3 mg/kg, po administered via gelatin capsule as single dose; format: ADME, organism-based, Canis lupus familiaris; set-up: dose 3 mg/kg, route oral; details: in vivo
[4] = Terminal half life in BALB/c mouse at 30 mg/kg, po administered as single dose; format: ADME, organism-based; set-up: dose 30 mg/kg, route oral; details: in vivo, read-out: beta t1/2 (converted)
[5] = Apparent permeability from apical to basolateral side in human Caco2 cells at 5 uM after 2 hrs by LC/MS analysis at pH 7.4; format: ADME, cell-based; details: Caco-2, pH 7.4
Method in brief: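 Compound at 5 μM in HBSS (DMSO <1%) applied apically or basolaterally to 21–28 day Caco-2 monolayers, both sides pH 7.4. Both sides sampled at 2 h, LC/MS quantitation with 4-point calibration. Monolayer integrity checked by TEER (450–650 Ωcm²) and Lucifer Yellow.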

Mus musculus [6] = assay: Toxicity in athymic BALB/c nude mouse allografted with mouse BA/F3 cells harboring JAK2 V617F mutant assessed as body weight loss at 75 mg/kg, po administered twice daily for 13 consecutive days starting from day 4 post challenge relative to control; format: organism-based, BaF3; set-up: dose 75 mg/kg, route oral; details: in vivo
[7] = Cmax in Wistar rat at 10 mg/kg, po administered as single dose; format: ADME, organism-based; set-up: dose 10 mg/kg, route oral; details: in vivo
Cytochrome P450 1A2 = target: T1, Cytochrome P450 1A2 (Homo sapiens, UniProt P05177); assay: Inhibition of CYP1A2 in human liver microsomes assessed as decrease in formation of resorufin from ethoxyresorufin substrate after 5 mins by LC-MS/MS; format: ADME, Microsome
T1 sequence (P05177 whole entry): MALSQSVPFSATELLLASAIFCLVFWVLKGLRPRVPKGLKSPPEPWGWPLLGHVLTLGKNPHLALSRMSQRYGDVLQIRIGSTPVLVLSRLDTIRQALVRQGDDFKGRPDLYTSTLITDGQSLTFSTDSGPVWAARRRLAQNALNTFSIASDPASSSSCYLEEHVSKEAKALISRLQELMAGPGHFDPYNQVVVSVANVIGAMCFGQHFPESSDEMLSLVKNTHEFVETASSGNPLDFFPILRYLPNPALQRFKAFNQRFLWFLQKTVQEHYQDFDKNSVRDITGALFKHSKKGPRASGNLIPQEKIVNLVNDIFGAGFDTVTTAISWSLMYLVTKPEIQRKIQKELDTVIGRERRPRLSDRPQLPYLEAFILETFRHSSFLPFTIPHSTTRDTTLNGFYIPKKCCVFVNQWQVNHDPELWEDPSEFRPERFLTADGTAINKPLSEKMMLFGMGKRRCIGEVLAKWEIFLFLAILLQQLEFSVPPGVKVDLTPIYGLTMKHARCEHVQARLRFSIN
Method in brief: (§2)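 Human liver microsomes with 1 mM NADPH at 37 °C. Test compound at 0.05–25 μM (final DMSO 0.35%). Conditions per isoform: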

[8] = Oral bioavailability in BALB/c mouse at 30 mg/kg, administered as single dose; format: ADME, organism-based; details: in vivo
[9] = Terminal half life in Beagle dog at 3 mg/kg, po administered via gelatin capsule as single dose; format: ADME, organism-based, Canis lupus familiaris; set-up: dose 3 mg/kg, route oral; details: in vivo, read-out: beta t1/2 (converted)
[10] = AUC (0 to 8 hrs) in Wistar rat at 10 mg/kg, po administered as single dose; format: ADME, organism-based; set-up: time < 8 hr, dose 10 mg/kg, route oral; details: plasma
Cytochrome P450 2C9 = Cytochrome P450 2C9 (Homo sapiens, UniProt P11712); assay: Inhibition of CYP2C9 in human liver microsomes assessed as decrease in formation of 4-hydroxytolbutamide from tolbutamide substrate after 60 mins by LC-MS/MS; format: ADME, Microsome; method in brief: as §2
Cytochrome P450 2C19 = Cytochrome P450 2C19 (Homo sapiens, UniProt P33261); assay: Inhibition of CYP2C19 in human liver microsomes assessed as decrease in formation of 4-hydroxymephenytoin from mephenytoin substrate after 60 mins by LC-MS/MS; format: ADME, Microsome; method in brief: as §2
[11] = Half life in dog liver microsomes at 5 uM by LC/MS/MS analysis; format: ADME, Canis lupus familiaris, Microsome
Method in brief: (§3)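 Compound at 5 μM incubated at 37 °C with dog or rat liver microsomes (~0.87 mg/mL) in 50 mM potassium phosphate pH 7.4 with NADPH regenerating system.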

CYP2D6 = CYP2D6 (Homo sapiens, UniProt P10635); assay: Inhibition of CYP2D6 in human liver microsomes assessed as decrease in formation of dextrorphan from dextromethorphan substrate at 5 uM after 30 mins by LC-MS/MS; format: ADME, Microsome; details: probe dextromethorphan; method in brief: as §2
[12] = Half life in rat liver microsomes at 5 uM by LC/MS/MS analysis; format: ADME, Microsome; method in brief: as §3
[13] = Oral bioavailability in Beagle dog at 3 mg/kg, administered as single dose; format: ADME, organism-based, Canis lupus familiaris; details: in vivo
MV4-11 [14] = assay: Antiproliferative activity against human MV4-11 cells harboring FLT3 […] mutant assessed as cell viability after 48 hrs by Cell titer Glo assay; format: functional; details: MV4-11, 48 h
Mus musculus [15] = assay: Toxicity in athymic BALB/c nude mouse xenografted with human MV4-11 cells harboring FLT3 ITD assessed as body weight loss at 50 to 100 mg/kg, po qd administered for 21 consecutive days measured up to 55 days relative to control; format: organism-based; set-up: dose 50-100 mg/kg, route oral; details: in vivo, 1320 h
Method in brief: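 Female BALB/c nude mice implanted subcutaneously in right flank with 1 × 10⁷ MV4-11 cells in Matrigel 1:1. At about 130 mm³, oral once-daily dosing at 25, 50 or 100 mg/kg (free base) for 21 days, 8–10 mice per group. Tumours followed to day 55 or 1000 mm³; body weight assessed at termination.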

physchem = details: phosphate buffer saline, pH 7
CYP3A4 = CYP3A4 (Homo sapiens, UniProt P08684); assay: Inhibition of CYP3A4 in human liver microsomes assessed as decrease in formation of 1-hydroxymidazolam from midazolam substrate at 5 uM after 5 mins by LC-MS/MS; format: ADME, Microsome; details: probe midazolam; method in brief: as §2
[16] = Cmax in Beagle dog at 3 mg/kg, po administered via gelatin capsule as single dose; format: ADME, organism-based, Canis lupus familiaris; set-up: dose 3 mg/kg, route oral; details: in vivo
[17] = target: Tyrosine-protein kinase JAK1 (Homo sapiens, UniProt P23458); assay: Inhibition of recombinant JAK1 using Poly (Glu,Ala,Tyr) as substrate after 2 hrs by luminescence assay
Method in brief: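 Luciferase-coupled ATP-depletion luminescence assay in 50 mM Hepes pH 7.5 with MgCl₂, MnCl₂, BGP, DTT and orthovanadate, 2 h at room temperature. Conditions per target: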

in vitro = details: PAMPA
Mus musculus [18] = assay: Toxicity in athymic BALB/c nude mouse allografted with mouse BA/F3 cells harboring JAK2 V617F mutant assessed as body weight loss at 75 and 150 mg/kg, po administered twice daily for 13 consecutive days starting from day 4 post challenge relative to control; details: in vivo
[19] = AUC ( 0 to 8 hrs) in Beagle dog at 3 mg/kg, po administered via gelatin capsule as single dose; format: ADME, organism-based, Canis lupus familiaris; set-up: time < 8 hr, dose 3 mg/kg, route oral; details: plasma
[20] = target: Cyclin-dependent kinase 2/cyclin A (Homo sapiens, UniProt P24941); assay: Inhibition of recombinant CDK2/Cyclin A using RbinG as substrate after 2 hrs by luminescence assay; format: protein-complex assay
[21] = Plasma protein binding in human at 1000 ng/ml by equilibrium dialysis assay; format: ADME, cell-free; details: read-out: PPB (converted)
Method in brief: (§4)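 Equilibrium dialysis of mouse, dog or human plasma spiked to 1000 ng/mL against PBS, 4 h at 37 °C. The buffer side was extracted with MTBE in triplicate and analysed by LC/MS/MS.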

[22] = Plasma protein binding in dog at 1000 ng/ml by LC/MS/MS analysis; format: ADME, cell-free, Canis lupus familiaris; details: read-out: PPB (converted); method in brief: as §4
[23] = Cmax in BALB/c mouse at 30 mg/kg, po administered as single dose; format: ADME, organism-based; set-up: dose 30 mg/kg, route oral; details: in vivo
[24] = Plasma protein binding in mouse at 1000 ng/ml by LC/MS/MS analysis; format: ADME, cell-free; details: read-out: PPB (converted); method in brief: as §4
[25] = Antiproliferative activity against mouse BA/F3 cells harboring JAK2 V617F mutation assessed as cell viability after 48 hrs by Cell titer Glo assay; format: functional; details: BaF3, 48 h
MV4-11 [26] = assay: Antitumor activity against human MV4-11 cells harboring FLT3 ITD xenografted in athymic BALB/c nude mouse assessed as survival at 100 mg/kg, po qd administered for 21 consecutive days measured up to 55 days ( Rvb = 33 days ); format: functional
[27] = AUC (0 to 8 hrs) in BALB/c mouse at 30 mg/kg, po administered as single dose; format: ADME, organism-based; set-up: time < 8 hr, dose 30 mg/kg, route oral; details: plasma
[28] = Oral bioavailability in Wistar rat at 10 mg/kg, administered as single dose; format: ADME, organism-based; details: in vivo
MV4-11 [29] = assay: Antitumor activity against human MV4-11 cells harboring FLT3 ITD xenografted in athymic BALB/c nude mouse assessed as survival at 50 mg/kg, po qd administered for 21 consecutive days measured up to 55 days ( Rvb = 33 days ); format: functional
MV4-11 [30] = assay: Antitumor activity against human MV4-11 cells harboring FLT3 ITD xenografted in athymic BALB/c nude mouse assessed as survival at 25 mg/kg, po qd administered for 21 consecutive days measured up to 55 days ( Rvb = 33 days ); format: functional
[31] = Terminal half life in Wistar rat at 10 mg/kg, po administered as single dose; format: ADME, organism-based; set-up: dose 10 mg/kg, route oral; details: in vivo, read-out: beta t1/2 (converted)
[32] = target: Non-receptor tyrosine-protein kinase TYK2 (Homo sapiens, UniProt P29597); assay: Inhibition of recombinant TYK2
Chain of Non-receptor tyrosine-protein kinase TYK2 (P29597 whole entry): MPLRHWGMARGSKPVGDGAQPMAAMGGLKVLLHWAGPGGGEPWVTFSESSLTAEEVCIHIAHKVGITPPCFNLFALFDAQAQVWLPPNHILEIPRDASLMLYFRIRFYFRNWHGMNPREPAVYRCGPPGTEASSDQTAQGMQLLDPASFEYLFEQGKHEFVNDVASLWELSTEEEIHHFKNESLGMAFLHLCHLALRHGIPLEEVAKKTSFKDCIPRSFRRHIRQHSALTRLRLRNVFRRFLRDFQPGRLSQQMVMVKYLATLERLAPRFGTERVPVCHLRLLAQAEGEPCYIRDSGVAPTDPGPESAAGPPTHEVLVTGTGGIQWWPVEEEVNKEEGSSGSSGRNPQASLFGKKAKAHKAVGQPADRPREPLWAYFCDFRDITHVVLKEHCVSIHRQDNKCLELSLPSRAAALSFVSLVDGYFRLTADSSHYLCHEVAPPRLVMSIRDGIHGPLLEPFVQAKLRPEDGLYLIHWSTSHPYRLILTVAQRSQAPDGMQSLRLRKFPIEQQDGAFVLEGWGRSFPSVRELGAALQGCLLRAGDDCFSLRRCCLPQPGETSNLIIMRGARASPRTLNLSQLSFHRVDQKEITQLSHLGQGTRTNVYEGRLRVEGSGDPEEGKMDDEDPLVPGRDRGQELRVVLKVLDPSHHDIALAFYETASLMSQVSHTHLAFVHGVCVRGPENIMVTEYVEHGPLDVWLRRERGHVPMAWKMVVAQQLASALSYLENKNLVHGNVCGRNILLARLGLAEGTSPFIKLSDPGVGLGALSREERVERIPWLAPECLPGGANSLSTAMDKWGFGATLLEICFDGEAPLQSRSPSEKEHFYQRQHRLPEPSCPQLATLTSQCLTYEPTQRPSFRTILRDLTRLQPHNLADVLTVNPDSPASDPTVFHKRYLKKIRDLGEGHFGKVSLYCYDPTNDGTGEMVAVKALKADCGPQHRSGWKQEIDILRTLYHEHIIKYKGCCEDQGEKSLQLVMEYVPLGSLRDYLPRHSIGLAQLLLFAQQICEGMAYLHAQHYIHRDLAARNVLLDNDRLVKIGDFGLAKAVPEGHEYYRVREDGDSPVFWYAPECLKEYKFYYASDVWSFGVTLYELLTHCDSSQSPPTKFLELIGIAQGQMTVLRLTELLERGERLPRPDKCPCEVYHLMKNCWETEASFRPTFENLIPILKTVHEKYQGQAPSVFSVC

Chain of Tyrosine-protein kinase JAK1 (P23458 whole entry): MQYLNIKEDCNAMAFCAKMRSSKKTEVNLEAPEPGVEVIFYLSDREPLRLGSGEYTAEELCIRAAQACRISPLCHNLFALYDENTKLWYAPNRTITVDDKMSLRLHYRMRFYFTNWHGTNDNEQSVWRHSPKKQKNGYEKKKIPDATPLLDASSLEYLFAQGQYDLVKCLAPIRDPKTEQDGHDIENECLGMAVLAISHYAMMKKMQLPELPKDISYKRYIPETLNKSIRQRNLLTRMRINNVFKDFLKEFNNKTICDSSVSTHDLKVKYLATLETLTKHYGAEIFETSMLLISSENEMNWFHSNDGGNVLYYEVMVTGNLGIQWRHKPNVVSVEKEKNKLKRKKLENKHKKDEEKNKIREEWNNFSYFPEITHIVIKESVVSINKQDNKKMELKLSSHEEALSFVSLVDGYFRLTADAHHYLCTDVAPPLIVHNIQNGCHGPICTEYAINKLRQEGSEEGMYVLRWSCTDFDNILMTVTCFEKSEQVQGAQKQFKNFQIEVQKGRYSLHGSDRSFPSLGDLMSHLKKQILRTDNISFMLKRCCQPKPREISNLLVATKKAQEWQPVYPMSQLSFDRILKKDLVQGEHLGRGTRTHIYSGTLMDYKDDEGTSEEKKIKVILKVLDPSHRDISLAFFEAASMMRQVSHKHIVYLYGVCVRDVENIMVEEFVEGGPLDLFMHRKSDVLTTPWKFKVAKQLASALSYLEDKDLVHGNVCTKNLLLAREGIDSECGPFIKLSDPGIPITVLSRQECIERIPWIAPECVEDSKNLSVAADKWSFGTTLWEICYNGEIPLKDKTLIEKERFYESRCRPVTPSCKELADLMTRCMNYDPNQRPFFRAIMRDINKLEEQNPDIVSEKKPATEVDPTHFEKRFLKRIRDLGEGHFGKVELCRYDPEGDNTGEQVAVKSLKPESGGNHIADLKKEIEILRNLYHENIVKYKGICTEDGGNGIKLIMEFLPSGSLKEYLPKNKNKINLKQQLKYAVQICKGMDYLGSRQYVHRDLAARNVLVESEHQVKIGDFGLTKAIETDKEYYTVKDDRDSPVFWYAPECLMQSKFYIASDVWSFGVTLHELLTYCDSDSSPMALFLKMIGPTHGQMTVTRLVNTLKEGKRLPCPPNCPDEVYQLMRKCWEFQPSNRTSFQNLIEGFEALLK
Chain of Cytochrome P450 2C9 (P11712 whole entry): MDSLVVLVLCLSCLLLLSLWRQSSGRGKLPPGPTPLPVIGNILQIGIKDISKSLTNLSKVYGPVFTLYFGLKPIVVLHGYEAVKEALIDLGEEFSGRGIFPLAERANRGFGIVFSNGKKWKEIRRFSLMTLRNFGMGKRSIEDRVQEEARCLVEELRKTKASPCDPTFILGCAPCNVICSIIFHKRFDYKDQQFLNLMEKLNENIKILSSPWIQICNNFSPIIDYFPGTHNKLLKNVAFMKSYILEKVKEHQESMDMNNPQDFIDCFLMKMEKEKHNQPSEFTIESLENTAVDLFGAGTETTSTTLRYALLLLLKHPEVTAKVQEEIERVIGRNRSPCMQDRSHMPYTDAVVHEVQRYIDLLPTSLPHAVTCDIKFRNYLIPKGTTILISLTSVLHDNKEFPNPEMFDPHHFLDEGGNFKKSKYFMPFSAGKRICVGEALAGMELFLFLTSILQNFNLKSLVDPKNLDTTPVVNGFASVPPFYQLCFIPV
Chain of Cytochrome P450 2C19 (P33261 whole entry): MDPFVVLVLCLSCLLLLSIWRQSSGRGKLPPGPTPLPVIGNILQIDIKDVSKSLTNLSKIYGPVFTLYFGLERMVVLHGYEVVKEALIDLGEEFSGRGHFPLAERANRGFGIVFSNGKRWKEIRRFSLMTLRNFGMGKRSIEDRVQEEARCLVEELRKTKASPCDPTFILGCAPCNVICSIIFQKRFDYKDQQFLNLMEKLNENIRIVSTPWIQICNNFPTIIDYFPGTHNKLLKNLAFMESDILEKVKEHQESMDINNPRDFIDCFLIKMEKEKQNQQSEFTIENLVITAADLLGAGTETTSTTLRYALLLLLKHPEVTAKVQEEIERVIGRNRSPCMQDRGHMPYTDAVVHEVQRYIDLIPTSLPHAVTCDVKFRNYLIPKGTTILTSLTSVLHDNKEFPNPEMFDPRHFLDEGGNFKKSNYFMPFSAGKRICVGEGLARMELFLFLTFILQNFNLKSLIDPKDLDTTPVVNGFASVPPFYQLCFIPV
Chain of CYP3A4 (P08684 whole entry): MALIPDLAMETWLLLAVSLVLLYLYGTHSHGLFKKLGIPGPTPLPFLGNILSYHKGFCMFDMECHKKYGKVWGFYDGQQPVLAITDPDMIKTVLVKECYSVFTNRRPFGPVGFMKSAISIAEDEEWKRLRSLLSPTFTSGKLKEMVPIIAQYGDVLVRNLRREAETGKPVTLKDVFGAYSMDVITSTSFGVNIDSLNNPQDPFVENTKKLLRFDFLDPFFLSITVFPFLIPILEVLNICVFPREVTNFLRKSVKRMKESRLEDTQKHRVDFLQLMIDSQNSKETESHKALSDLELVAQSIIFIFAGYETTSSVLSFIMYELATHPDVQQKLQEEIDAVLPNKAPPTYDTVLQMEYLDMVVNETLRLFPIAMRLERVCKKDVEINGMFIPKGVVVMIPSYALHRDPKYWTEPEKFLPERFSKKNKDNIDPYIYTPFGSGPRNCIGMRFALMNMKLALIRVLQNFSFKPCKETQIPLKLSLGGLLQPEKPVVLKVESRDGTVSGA
Chain of CYP2D6 (P10635 whole entry): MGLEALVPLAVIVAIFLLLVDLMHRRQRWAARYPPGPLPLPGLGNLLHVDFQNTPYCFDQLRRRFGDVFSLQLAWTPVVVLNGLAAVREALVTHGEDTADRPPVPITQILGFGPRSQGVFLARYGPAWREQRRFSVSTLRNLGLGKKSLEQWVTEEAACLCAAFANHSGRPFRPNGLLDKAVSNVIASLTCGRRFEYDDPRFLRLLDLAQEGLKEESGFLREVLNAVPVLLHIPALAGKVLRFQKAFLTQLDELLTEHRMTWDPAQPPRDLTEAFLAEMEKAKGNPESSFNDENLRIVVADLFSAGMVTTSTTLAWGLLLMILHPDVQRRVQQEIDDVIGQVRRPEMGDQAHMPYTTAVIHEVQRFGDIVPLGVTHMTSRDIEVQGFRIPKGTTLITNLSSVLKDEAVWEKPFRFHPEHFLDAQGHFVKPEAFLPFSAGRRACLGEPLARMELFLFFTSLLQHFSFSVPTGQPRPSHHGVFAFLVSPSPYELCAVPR

C1=CCOCc2cc(ccc2OCCN2CCCC2)Nc2nccc(n2)-c2cccc(c2)COC1.Cl (mixture of isomers)
Activity [1]: 99%
Activity [2]: 42%

C1=N/C2=N/c3ccc(OCCN4CCCC4)c(c3)COC/C=C/COCc3cccc(c3)C(=C1)N2 (mixture of isomers) [PACRITINIB]
Tmax [3]: 2 h
half-life [4]: 0.84 h
Papp A→B at 2 h, 5 µM [5]: 160 nm/s
Activity (Mus musculus [6]): Non-toxic
Cmax [7]: 0.114 µg/mL
IC50 (Cytochrome P450 1A2): > 5 µM
bioavailability [8]: 39%
half-life [9]: 3.4 h
AUC(0-t) at 8 h [10]: 0.599 µg·h/mL
IC50 (Cytochrome P450 2C9): > 5 µM
IC50 (Cytochrome P450 2C19): > 5 µM
half-life at 5 µM [11]: 0.683 h
inhibition at 0.5 h, 5 µM (CYP2D6): 20%
half-life at 5 µM [12]: 0.3 h
bioavailability [13]: 24%
GI50 (MV4-11 [14]): 0.047 µM
Activity (Mus musculus [15]): Non-toxic
solubility (physchem): > 0.15 mg/mL
inhibition at 5 min, 5 µM (CYP3A4): 20%
Cmax [16]: 0.0115 µg/mL
IC50 [17]: 1.28 µM
Papp at 5 h, 1 µM (in vitro): 93 nm/s
Activity (Mus musculus [18]): Non-toxic
AUC(0-t) at 8 h [19]: 0.053 µg·h/mL
IC50 [20]: 3.9 µM
fraction unbound at 1000 ng/ml [21]: 0.0012
fraction unbound at 1000 ng/ml [22]: 0.0037
Cmax [23]: 0.292 µg/mL
fraction unbound at 1000 ng/ml [24]: 0.0059
GI50 [25]: 0.16 µM
Survival (MV4-11 [26]): 55 days
AUC(0-t) at 8 h [27]: 0.399 µg·h/mL
bioavailability [28]: 10%
Survival (MV4-11 [29]): 55 days
Survival (MV4-11 [30]): 35 days
half-life [31]: 5.7 h
IC50 [32]: 0.05 µM
